We go through 6 compounds from ChEMBL document CHEMBL1137097, “Discovery of potent and orally bioavailable N,N'-diarylurea antagonists for the CXCR2 chemokine receptor” (Bioorg Med Chem Lett, 2004).

Series [1] is described as follows: Oral bioavailability in rat. In kind it is ADME, organism-based. As to conditions: in vivo. In outline: (§1)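 Male Sprague–Dawley rats, n=3 per study, in an iv/po crossover design. Dosed in aqueous solution with 1% DMSO and up to 20% hydroxypropyl-beta-cyclodextrin, 4 and 8 µmol/kg for iv and po. Lateral tail vein blood sampling. Plasma drug measured by LC/MS/MS, lower limit of quantification >10ng/mL.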

Series [2] can be described thus: Plasma clearance in rat. Type of series: ADME, organism-based. A digest of the protocol:
as §1

Series [3] deals with T1, C-X-C chemokine receptor type 1 (Homo sapiens, UniProt P25024).
T1 sequence (P25024 whole entry): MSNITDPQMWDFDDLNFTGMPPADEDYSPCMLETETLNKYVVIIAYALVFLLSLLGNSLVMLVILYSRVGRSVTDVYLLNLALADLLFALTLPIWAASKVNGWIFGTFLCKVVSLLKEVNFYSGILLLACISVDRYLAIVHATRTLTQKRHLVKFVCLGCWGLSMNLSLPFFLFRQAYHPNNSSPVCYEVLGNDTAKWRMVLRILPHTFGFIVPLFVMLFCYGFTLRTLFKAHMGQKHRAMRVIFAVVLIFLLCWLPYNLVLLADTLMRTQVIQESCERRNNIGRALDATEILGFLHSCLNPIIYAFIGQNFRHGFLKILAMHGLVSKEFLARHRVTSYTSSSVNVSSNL
As to the kind of experiment: Concentration required to inhibit [125I]-IL-8 binding towards C-X-C chemokine receptor type 1 of human expressed in CHO cells. Type of series: cell-based. A digest of the protocol: (§2)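 SPA binding on membranes from CHO cell lines expressing CXCR1 or CXCR2. Competition against radiolabeled human recombinant [125I]-IL-8 at 0.23nM. Values are the mean of three individual experiments.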

The nature of series [4]: pKa value was determined. In kind it is physicochemical. A digest of the protocol: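 pKa calculated in silico, not measured experimentally.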
In series [5] the target is T2, C-X-C chemokine receptor type 2 (Homo sapiens, UniProt P25025).
T2 sequence (P25025 whole entry): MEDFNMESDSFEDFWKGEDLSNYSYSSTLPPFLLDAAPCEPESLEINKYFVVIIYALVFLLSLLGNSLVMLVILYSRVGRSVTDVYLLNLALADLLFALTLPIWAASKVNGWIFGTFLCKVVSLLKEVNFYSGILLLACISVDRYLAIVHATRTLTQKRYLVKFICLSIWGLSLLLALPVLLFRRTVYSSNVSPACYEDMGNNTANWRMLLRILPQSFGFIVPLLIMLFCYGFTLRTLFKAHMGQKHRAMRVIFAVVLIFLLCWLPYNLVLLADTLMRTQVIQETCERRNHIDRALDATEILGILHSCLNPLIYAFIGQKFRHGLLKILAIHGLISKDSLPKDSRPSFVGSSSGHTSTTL
Description: Concentration required to inhibit [125I]IL-8 binding towards C-X-C chemokine receptor type 2 of human expressed in CHO cells. Type of series: cell-based. In outline: as §2

Series [6] in a line: In vitro intrinsic clearance of urea in human liver microsomes in presence of UDPGA. Type of series: ADME, Microsome. In outline:
(§3)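 Rat or human liver microsomes at 0.5mg microsomal protein/mL, run with or without UDPGA. Final compound 0.5–1 µM. Substrate loss followed by LC/MS/MS over a 30-min incubation. CLint taken from the slope of substrate disappearance versus time.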

Series [7] in a line: In vitro intrinsic clearance of urea in human liver microsomes in absence of UDPGA. In kind it is ADME, Microsome. A digest of the protocol:
as §3
Background: Liver microsomes are a subcellular fraction often used to study metabolism.

A short description of series [8]: In vitro intrinsic clearance of urea in rat liver microsomes in presence of UDPGA. In kind it is ADME, Microsome. In outline:
as §3

The nature of series [9]: In vitro intrinsic clearance of urea in rat liver microsomes in absence of UDPGA. Type of series: ADME, Microsome. In outline: as §3

A word on the bioavailability: it is the share of a dose that reaches the circulation, judged against a reference dose that is usually intravenous. The low end stands for little systemic uptake, the high end for much systemic uptake. One may read the clearance as the volume of plasma or blood freed of the substance per unit of time. As usually defined, the IC50 is the concentration at which inhibition is half-maximal. Lower therefore signals inhibition by little substance. By pKa is commonly meant the negative logarithm of the acid dissociation constant. A high value points to a weaker acid or stronger base. Compound `CN(C)S(=O)(=O)c1c(Cl)ccc(NC(=O)Nc2ccccc2Br)c1O` showed a bioavailability in series [1] of 100%. Further, the clearance in series [2] worked out at 23.4 mL/min/kg. Moreover, the results for the concentration for half-maximal inhibition (IC50) in series [3] and in series [5] were 4.32 µM and 12 nM, respectively. In series [4], this compound displayed a pKa of 6.19.

In the case of `O=C(Nc1ccc(Cl)cc1O)Nc1ccccc1Br`, in [1], the bioavailability was found to be 6.6%. Besides, the clearance in [2] amounted to 323 mL/min/kg. Besides, the pKa in series [4] was determined as 8.24. Besides, the 50% inhibitory concentration (IC50) in series [5] came to 906 nM.

As to `NC(=O)c1c(Cl)ccc(NC(=O)Nc2ccccc2Br)c1O`, the bioavailability in [1] is 3.6%. The same compound had a clearance in series [2] of 105 mL/min/kg. In addition, the figures for the half-inhibitory concentration (IC50) in series [3] and in [5] were 6.04 µM and 10 nM, respectively. Also, the CL in [6] is 1.5 ml min-1 g-1 liver; in [7] it was 0.74 ml min-1 g-1 liver; in [8], 5.3 ml min-1 g-1 liver; in [9], 1.5 ml min-1 g-1 liver. The pKa in [4] was determined as 7.11.

In the case of `O=C(Nc1ccccc1Br)Nc1ccc(Cl)c(Cl)c1O`, the bioavailability in series [1] came out at 13%. The compound further came in with a clearance in series [2] of 73.6 mL/min/kg. For the same compound, the IC50 in series [3] stood at 13.4 µM; in [5] it was 63 nM. In series [4], this compound came in with a pKa of 7.24.

In [1], `NS(=O)(=O)c1c(Cl)ccc(NC(=O)Nc2ccccc2Br)c1O` came in with a bioavailability of 86%. The same compound displayed a clearance in [2] of 16.1 mL/min/kg. Also, the 50% inhibitory concentration (IC50) was 1.37 µM in series [3] and 7 nM in series [5]. The CL was 1.5 ml min-1 g-1 liver in [6], 0.74 ml min-1 g-1 liver in series [7], 5.3 ml min-1 g-1 liver in [8] and 1.5 ml min-1 g-1 liver in [9]. In addition, the pKa in series [4] was determined as 6.12.

In series [1], `Cl.NCc1c(Cl)ccc(NC(=O)Nc2ccccc2Br)c1O` displayed a bioavailability of 67%. The compound further registered a clearance in [2] of 104 mL/min/kg. Besides, the IC50 in [3] is 30 µM; in series [5], 114 nM. In addition, the pKa in series [4] was determined as 6.85.
